Reference: PMC4697833 (Bioorganic & medicinal chemistry, 2015)
Like-named read-outs stand apart in the source and are kept apart here.

Legend:
[1] = test system: TEX cells; assay: Methylcellulose clonal growth assay with TEX cells; assay type: cell-based, human; details: 11 d growth on methylcellulose
Procedure, shortened: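 TEX cells were suspended in methylcellulose medium with penicillin (100 I.U./mL) and streptomycin (100 µg/mL) at a final 1.2 × 10⁴ cells/mL, i.e. 6,000 cells/well. Test compound, diluted in TEX medium, or DMSO (0.05%, control) was added. Cells were plated as technical triplicates and grown 11 d at 37 °C, 5% CO₂. Two people counted colonies independently at 10X. Values are the mean of 3 biological replicates ± S.D., with unpaired t-tests against DMSO.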

[2] = Measured LogD7.4; assay type: physicochemical; details: pH 7.4
Procedure, shortened: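 LogD at pH 7.4 was determined experimentally by liquid-liquid distribution chromatography, run by a contract analytical lab. Each value is the average of two measurements. The assay's measurable range is 1–5 log units.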

[3] = test system: HL-60 (acute promyelocytic leukemia); assay: Alamar blue cytotoxicity assay, HL-60; assay type: cell-based, human
[4] = test system: CCRF-CEM (acute lymphoblastic leukemia); assay: Alamar blue cytotoxicity assay, CCRF-CEM; assay type: cell-based, human; details: read-out: Growth inhibitory activity (IC50) CCRF-CEM
Procedure, shortened: (§1)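 Suspension cells (CCRF-CEM; TEX in IMDM with L-glutamine, 15% FBS, SCF 20 ng/mL, IL-3 2 ng/mL, penicillin/streptomycin) were seeded at 10,000 cells/well 24 h before compound addition. Cultures were kept at 37 °C in humidified 5% CO₂. Viability was read with Alamar blue. IC50 is mean ± S.D. of n ≥ 3 biological replicates.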

[5] = test system: U-87 MG (glioblastoma multiforme); assay: Alamar blue cytotoxicity assay, U-87 MG; assay type: cell-based, human; details: read-out: Growth inhibitory activity (IC50) U-87 MG
[6] = test system: GBM6 (glioblastoma multiforme); assay: Alamar blue cytotoxicity assay, GBM6; assay type: cell-based, human
[7] = test system: MCF-7 (breast adenocarcinoma); assay: Alamar blue cytotoxicity assay, MCF-7; assay type: cell-based, human
Procedure, shortened: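 MCF-7 cells were grown in MEM with 10% FBS, bovine insulin 0.01 mg/mL, penicillin and streptomycin at 37 °C in 5% CO₂. They were detached with trypsin-EDTA or TrypLE and seeded at 5,000 cells/well 24 h before dosing. Readout was Alamar blue reduction. IC50 is mean ± S.D. from n ≥ 3 biological replicates.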

[8] = test system: DU-145 (prostate cancer); assay: Alamar blue cytotoxicity assay, DU-145; assay type: cell-based, human
[9] = test system: murine AML cell line B117P; assay: Murine cytotoxicity assay, B117P; assay type: cell-based; details: read-out: Growth inhibitory activity (IC50) B117P
Procedure, shortened: (§2)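 Murine AML lines were used: B117P and B140P from BXH-2 mice, which develop leukemia from an endogenous murine leukemia virus, and their counterparts B117H and B140H. Cells per well were 25,000 (B117P), 28,000 (B117H), 36,000 (B140P) and 44,000 (B140H) in 96-well format. IC50 values are mean ± S.D. from biological triplicate.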

[10] = test system: murine AML cell line B117H (cytarabine-resistant); assay: Murine cytotoxicity assay, B117H; assay type: cell-based; details: read-out: Growth inhibitory activity (IC50) B117H
Procedure, shortened: as §2

[11] = test system: murine AML cell line B140P; assay: Murine cytotoxicity assay, B140P; assay type: cell-based; details: read-out: Growth inhibitory activity (IC50) B140P
Procedure, shortened: as §2

[12] = test system: murine AML cell line B140H (cytarabine-resistant); assay: Murine cytotoxicity assay, B140H; assay type: cell-based; details: read-out: Growth inhibitory activity (IC50) B140H
Procedure, shortened: as §2

[13] = test system: TEX cells; assay: Alamar blue cytotoxicity assay, TEX; assay type: cell-based, human; details: read-out: Growth inhibitory activity (IC50) TEX
Procedure, shortened: as §1

[14] = test system: total bone marrow cell population; assay: Flow cytometry viability of total bone marrow cells; assay type: cell-based, human
Procedure, shortened: (§3)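 Cells were plated at 1 × 10⁶ cells/mL with test compound (25 µM) or doxorubicin (0.5 µM) for 12 h (final DMSO 0.03%). Staining was CD34/CD38, then Annexin V/7-AAD, with over 5 × 10⁴ events. Viability is the unstained fraction, mean ± S.D. of n ≥ 3; unpaired t-tests.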

[15] = test system: CD34+CD38− TEX cells; assay: Flow cytometry viability of CD34+CD38− TEX cells; assay type: cell-based; details: Homo sapiens, 12 h; for viability at 25 µM: read-out: cell viability of CD34+CD38− TEX cells
Procedure, shortened: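 TEX cells at 1 × 10⁶ cells/mL were dosed for 12 h at 37 °C, 20% O₂, 5% CO₂ (final DMSO 0.03% v/v). Test compound was given at 25, 15 or 2.5 µM; the doxorubicin reference at 2.5, 0.5 or 0.05 µM. Cells were stained for CD34/CD38 (10 min, 4 °C), then Annexin V-FITC/7-AAD (10 min, RT, dark). Over 5 × 10⁴ events were collected. Viable cells were double-negative. Values are mean ± S.D. of 3–5 biological replicates; unpaired t-test versus untreated.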

[16] = test system: TEX cells; assay: Intracellular ROS induction; assay type: cell-based, human; details: 30 min
Procedure, shortened: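 TEX cells were seeded at 5 × 10⁵ cells/mL and incubated overnight at 37 °C, 5% CO₂. They were then exposed to test compound at 25 or 100 µM, with H₂O₂ 100 µM as positive control. CellROX Green (5 µM final) was added at once, followed by 30 min at 37 °C. Cells were washed twice in FACS buffer and 5 × 10⁴ events recorded. Median fluorescence was normalized to untreated control. Runs were in quadruplicate (H₂O₂ triplicate); mean ± S.D.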

[17] = test system: NCI/ADR-RES (ovarian cancer; adriamycin-resistant); assay: Alamar blue cytotoxicity assay, NCI/ADR-RES; assay type: cell-based, human; details: read-out: Growth inhibitory activity (IC50) NCI/ADR-RES; mean ± S.D.
Procedure, shortened: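 Adherent NCI/ADR-RES cells were seeded at 5,000 cells/well 24 h prior to compound treatment and kept at 37 °C, 5% CO₂. Growth was measured by Alamar blue. IC50 values are mean ± S.D. over n ≥ 3 biological replicates.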

[18] = mice, oral dosing 100 mg/kg; cited from earlier work
[19] = canine, oral dosing 100 mg/kg; cited from earlier work
[20] = cited from earlier work
[21] = test system: mice; details: continuous oral dosing 100 mg/kg daily for over four weeks; cited from earlier work
[22] = test system: CD34+CD38− BM cells; assay: Flow cytometry viability of CD34+CD38− bone marrow cells; assay type: cell-based, human
Procedure, shortened: as §3

[23] = test system: NCI/ADR-RES (ovarian cancer; adriamycin-resistant); details: read-out: IC50 NCI/ADR-RES, previously reported; cited from earlier work
[24] = mice, oral dosing 40 mg/kg; cited from earlier work
[25] = mouse plasma; cited from earlier work
[26] = test system: total BM; details: cited from earlier work
[27] = test system: CD34+CD38− BM cells; details: 5 µM for 18 hrs; cited from earlier work
[28] = Homo sapiens, HL-60, read-out: Growth inhibitory activity (IC50) HL-60
[29] = Homo sapiens, GBM6, read-out: Growth inhibitory activity (IC50) GBM6
[30] = Homo sapiens, MCF7, read-out: Growth inhibitory activity (IC50) MCF-7
[31] = Homo sapiens, DU-145, read-out: Growth inhibitory activity (IC50) DU-145
[32] = 15 µM, N.D. = clonal growth not detected
[33] = read-out: Growth inhibitory activity (IC50) HL-60, mean ± S.D.
[34] = read-out: Growth inhibitory activity (IC50) GBM6, mean ± S.D.
[35] = read-out: Growth inhibitory activity (IC50) MCF-7, mean ± S.D.
[36] = read-out: Growth inhibitory activity (IC50) DU-145, mean ± S.D.

Structure (SMILES)	chromatographic logD [2]	IC50 ([4]; Homo sapiens, CCRF-CEM) [µM]	IC50 [7, 30] [µM]	IC50 ([9]; Mus musculus) [µM]	IC50 ([10]; Mus musculus) [µM]	IC50 ([11]; Mus musculus) [µM]	IC50 ([12]; Mus musculus) [µM]	IC50 ([13]; Homo sapiens, 48 h) [µM]	reduction in total BM viability ([14]; 25 µM, 12 h)	viability at 25 µM [15] [%]	Colonies (mean number ± S.D.) ([1]; 2.5 µM)	induction of intracellular ROS (MFI normalized to untreated control) ([16]; 100 µM)	IC50 [3, 33] [µM]	IC50 ([4]; mean ± S.D.) [µM]	IC50 [7, 35] [µM]	IC50 [8, 36] [µM]	IC50 [17] [µM]	further results
Nc1ccn([C@@H]2O[C@H](CO)[C@@H](O)[C@@H]2O)c(=O)n1 [AraC, cytarabine]	–	–	–	–	–	–	–	–	–	–	–	–	–	–	–	–	–	Colonies (mean number ± S.D.) ([1]; 0.1 µM): 2.6 ± 1.0
C=C1C(=O)O[C@@H]2/C=C(\C)CC/C=C(\C)CC[C@@H]12 [CTL, Costunolide]	2.9	2.3 ± 0.2	17.5 ± 3.7	3.5 ± 0.4	4.8 ± 0.7	3.6 ± 1.2	2.8 ± 0.7	4.9 ± 0.4	22–26%	1 to 10	6.9 ± 3.6	2.2 fold	–	–	–	–	–	IC50 [3, 28]: 13 ± 0.2 µM; IC50 ([5]; Homo sapiens, U-87 MG): 9.6 ± 0.8 µM; IC50 [6, 29]: 7 ± 1.8 µM; IC50 [8, 31]: 7.7 ± 2.8 µM; Colonies (mean number ± S.D.) [1, 32]: 5.6 ± 4.7
C=C1C(=O)O[C@@H]2[C@H]3O[C@]3(C)CC/C=C(\CO)CC[C@@H]12 [MelB, Melampomagnolide B]	–	–	–	–	–	–	–	–	22–26%	–	5.3 ± 1.6	No observable induction of ROS	7.5 ± 3	5.5 ± 1.2	9.5 ± 1.9	14.3 ± 5.9	15 ± 4.9	IC50 ([5]; mean ± S.D.): 16.3 ± 6.8 µM; IC50 [6, 34]: 4.5 ± 1.9 µM; IC50 ([9]; mean ± S.D.): 2.1 ± 0.8 µM; IC50 ([10]; mean ± S.D.): 2.5 ± 1 µM; IC50 ([11]; mean ± S.D.): 2.9 ± 1 µM; IC50 ([12]; mean ± S.D.): 2.2 ± 0.7 µM; IC50 ([13]; 48 hr treatment, mean ± S.D.): 6.8 ± 2.3 µM; Colonies (mean number ± S.D.) [1, 32]: 0.1 ± 0.3; induction of intracellular ROS (MFI normalized to untreated control) ([16]; 25 µM): No observable induction of ROS
C=C1C(=O)O[C@H]2[C@H]1CCC(C)=C1CC[C@@](C)(O)[C@@H]12 [Compound 1, Micheliolide]	2.18	2.7 ± 1.1	9.6 ± 1	6.4 ± 1	8.8 ± 1.7	10 ± 0.4	9.3 ± 1.5	2.7 ± 0.4	22–26%	1 to 10	4.2 ± 2.5	2.9 fold	–	–	–	–	–	IC50 [3, 28]: 9.2 ± 2.2 µM; IC50 ([5]; Homo sapiens, U-87 MG): 17.8 ± 5 µM; IC50 [6, 29]: 8.5 ± 0.7 µM; IC50 [8, 31]: 14.8 ± 4 µM; induction of intracellular ROS (MFI normalized to untreated control) ([16]; 25 µM): 1.7 fold
C/C1=C\CC[C@@]2(C)O[C@@H]2[C@H]2OC(=O)[C@@H](CN(C)C)[C@@H]2CC1.O=C(O)/C=C/C(=O)O [DMAPT, dimethylamino-parthenolide fumarate]	–	–	–	–	–	–	–	–	–	–	–	–	7.1 ± 0.4	1.9 ± 0.4	10.4 ± 1.2	8.4 ± 4.5	12.3 ± 2.7	Cmax [18]: 25 µM; Cmax [19]: 61 µM; increase of water solubility versus PTL [20]: ~ 1000 fold; toxicity to mice [21]: no measurable toxicity
COc1cccc2c1C(=O)c1c(O)c3c(c(O)c1C2=O)C[C@@](O)(C(=O)CO)C[C@@H]3O[C@H]1C[C@H](N)[C@H](O)[C@H](C)O1 [DOX, Doxorubicin]	–	–	–	–	–	–	–	–	–	–	–	–	–	–	–	–	–	reduction in total BM viability ([14]; 0.5 µM, 12 hr): 56%; reduction in the primitive CD34+CD38− BM population viability ([22]; 0.5 µM, 12 hr): 85%; viability at 0.5 µM ([15]; read-out: viability of CD34+CD38− TEX cells): 6%; Colonies (mean number ± S.D.) ([1]; 0.1 µM): 0.7 ± 1.3; IC50 [23]: > 500 µM
C=C1C(=O)O[C@H]2[C@H]1CC/C(C)=C/CC[C@@]1(C)O[C@@H]21 [PTL, Parthenolide]	1.79	4.7 ± 1.6	9.7 ± 2.8	1.1 ± 0.2	4.7 ± 1.6	5.8 ± 2.3	3.4 ± 1.1	2.8 ± 0.2	48%	1 to 10	2.6 ± 2.7	1.6 fold	–	–	–	–	–	toxicity to primitive CD34+CD38− BM cells ([22]; 25 µM, 12 h): no significant toxicity; concentration in serum [24]: approximately 200 nM; plasma half-life t1/2 [25]: 1.6 h; toxicity to total BM ([26]; 5 µM for 18 hrs): non-toxic; overall BM toxicity ([26]; 7.5 µM for 18 hrs): some overall BM toxicity; toxicity to CD34+CD38− BM cells [27]: non-toxic
Nc1ccn([C@@H]2O[C@H](CO)[C@@H](O)C2(F)F)c(=O)n1 [gemcitabine]	–	–	–	–	–	–	–	–	–	–	–	–	–	–	–	–	–	IC50 [23]: > 500 µM
OO [hydrogen peroxide]	–	–	–	–	–	–	–	–	–	–	–	3.1 fold	–	–	–	–	–	–
C=C1C(=O)OC2C1CCC(C)=CCCC1(C)OC21 (stereo not drawn) [Compound 2, cis-PTL]	–	–	–	–	–	–	–	–	–	–	–	–	8 ± 1.1	2.2 ± 1	7.5 ± 0.8	6 ± 4.2	9.4 ± 2.1	LogD7.4 ([2]; average of two measurements): 2.00; IC50 ([5]; mean ± S.D.): 9.1 ± 4.4 µM; IC50 [6, 34]: 3.3 ± 0.8 µM
